# Experimental data pooled from the literature.
# Protocols differ between the studies behind these lines.
# Target: Serine/threonine-protein kinase ULK2 (ULK2, Homo sapiens, UniProt Q8IYT8)
# Sequence (Q8IYT8 1-1036, as in one of the studies): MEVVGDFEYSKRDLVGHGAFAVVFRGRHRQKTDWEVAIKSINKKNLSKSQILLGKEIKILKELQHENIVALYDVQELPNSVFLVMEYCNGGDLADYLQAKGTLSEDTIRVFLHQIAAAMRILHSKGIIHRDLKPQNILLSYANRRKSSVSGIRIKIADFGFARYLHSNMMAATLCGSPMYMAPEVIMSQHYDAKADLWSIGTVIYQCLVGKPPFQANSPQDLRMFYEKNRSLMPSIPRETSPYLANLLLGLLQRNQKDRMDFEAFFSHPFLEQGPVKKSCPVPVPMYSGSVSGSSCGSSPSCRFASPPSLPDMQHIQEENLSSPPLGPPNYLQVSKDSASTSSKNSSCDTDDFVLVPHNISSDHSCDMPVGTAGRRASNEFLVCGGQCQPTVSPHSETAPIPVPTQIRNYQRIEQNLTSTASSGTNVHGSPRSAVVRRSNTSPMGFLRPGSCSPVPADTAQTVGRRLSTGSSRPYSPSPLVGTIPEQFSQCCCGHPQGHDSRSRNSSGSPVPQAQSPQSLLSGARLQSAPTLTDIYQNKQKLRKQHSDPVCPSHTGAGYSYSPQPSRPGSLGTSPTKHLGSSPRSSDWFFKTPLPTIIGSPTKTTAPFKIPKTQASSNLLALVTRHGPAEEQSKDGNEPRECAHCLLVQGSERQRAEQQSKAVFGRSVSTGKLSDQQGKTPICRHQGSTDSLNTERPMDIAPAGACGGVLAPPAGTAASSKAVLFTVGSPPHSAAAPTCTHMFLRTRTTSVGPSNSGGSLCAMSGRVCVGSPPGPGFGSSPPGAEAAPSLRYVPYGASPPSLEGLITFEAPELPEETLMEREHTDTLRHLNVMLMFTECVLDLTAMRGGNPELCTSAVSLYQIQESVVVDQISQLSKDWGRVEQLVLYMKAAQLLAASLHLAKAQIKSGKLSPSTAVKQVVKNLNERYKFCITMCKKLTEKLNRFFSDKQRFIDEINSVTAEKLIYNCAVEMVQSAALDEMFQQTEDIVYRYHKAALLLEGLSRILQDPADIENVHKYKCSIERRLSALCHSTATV
SMILES,effect on,mode,technique,tested at,endpoint,value
C=CC(=O)N1CCC([C@@H]2CCNc3c(C(N)=O)c(-c4ccc(Oc5ccccc5)cc4)nn32)CC1,enzyme activity,inhibitor,,1 µM,inhibition,8%
N#Cc1ccc(NC(=O)Nc2ccccc2)cc1,cell-free assay,,competition with immobilised ligand,25 µM,remaining binding,86%
C=CC(=O)N1CCC[C@@H](n2nc(-c3ccc(Oc4ccccc4)cc3)c3c(N)ncnc32)C1,enzyme activity,inhibitor,,1 µM,inhibition,13%
Cc1ccc(NC(=O)c2ccnc(C(F)(F)F)c2)cc1-c1cc(OCCO)nc(N2CCOCC2)c1,binding,,,1 µM,remaining binding,100%
COc1ccc2oc(-c3ccc4nc(N)oc4c3)c/c(=N\c3ccccc3NC(=O)CCN)c2c1,binding,,,1 µM,remaining binding,106%
CN1CCN(C(=O)c2ccc(NC(=O)Nc3ccc(N(C)c4ccnc(Nc5ccc(CS(C)(=O)=O)cc5)n4)cc3)cc2)CC1,binding,,,1 µM,remaining binding,78%
C#Cc1cc(-c2cc(Nc3nc(N[C@@H](C)c4ccc(F)cn4)ncc3Cl)n[nH]2)ccc1C=O,enzyme activity,inhibitor,,0.2 µM,inhibition,5.21%
CCCCC(=O)Nc1ccc(-c2ccc3ncn(CCC)c(=O)c3c2)cn1,binding,,competition with immobilised ligand,0.5 µM,remaining binding,100%
